One experiment deals with HepG2. Briefly: Cytotoxicity against human HepG2 cells after 5 days. The class given is functional. The note with it: HepG2, 120 h. The gist of the method: (§1)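 HepG2 and BHK21 cells were seeded, incubated 24 h at 37 °C, then exposed to twofold serial dilutions of compound. The value is CC50 (50% cytotoxic concentration), from at least two independent assays.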
The next experiment relates to BHK-21. Briefly: Cytotoxicity against hamster BHK21 cells after 5 days. The class given is functional. The note with it: Mesocricetus auratus, BHK-21, 120 h. The gist of the method:
as §1

Experiment [1] deals with Mycobacterium tuberculosis. Description: Antitubercular activity against Mycobacterium tuberculosis H37Rv ATCC 27294 assessed as intracellular ATP level after 5 days by luminescence assay. The class given is functional. The gist of the method:
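Growth inhibition of M. tuberculosis H37Rv reported as MIC50. Compounds were dissolved in 90% DMSO (stock), twofold serially diluted in duplicate to 10 concentrations, and spotted into 384-well plates. Assays were run at least twice.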

The test system of experiment [2] is Mycobacterium tuberculosis. Description: Antimycobacterial activity against Mycobacterium tuberculosis TN1040 assessed as intracellular ATP level after 5 days by luminescence assay. The experiment is classed as functional. The note with it: TN1040, 120 h.
Experiment [3] relates to Mycobacterium tuberculosis. Description: Antimycobacterial activity against Mycobacterium tuberculosis TN2524 assessed as intracellular ATP level after 5 days by luminescence assay. The class given is functional. The note with it: TN2524, 120 h.
Experiment [4] relates to Mycobacterium tuberculosis. Briefly: Antimycobacterial activity against Mycobacterium tuberculosis TN3183 assessed as intracellular ATP level after 5 days by luminescence assay. The class given is functional. The note with it: TN3183, 120 h.
Experiment [5] concerns Mycobacterium tuberculosis. Briefly: Antimycobacterial activity against Mycobacterium tuberculosis TN1008 assessed as intracellular ATP level after 5 days by luminescence assay. The class given is functional. The note with it: TN1008, 120 h.
In experiment [6] the test system is Mycobacterium tuberculosis. Description: Antimycobacterial activity against Mycobacterium tuberculosis E8133 assessed as intracellular ATP level after 5 days by luminescence assay. The following applies: E8133, 120 h.
For experiment [7], the system named is Mycobacterium tuberculosis. Briefly: Antimycobacterial activity against Mycobacterium tuberculosis TN1051 assessed as intracellular ATP level after 5 days by luminescence assay. The experiment is classed as functional. The note with it: TN1051, 120 h.
The subject of experiment [8] is Mycobacterium tuberculosis. Briefly: Antimycobacterial activity against Mycobacterium tuberculosis TN1037 assessed as intracellular ATP level after 5 days by luminescence assay. The experiment is classed as functional. The note with it: TN1037, 120 h.
Experiment [9] relates to Mycobacterium tuberculosis. Description: Antimycobacterial activity against Mycobacterium tuberculosis W4 assessed as intracellular ATP level after 5 days by luminescence assay. The class given is functional. The note with it: W4, 120 h.
Experiment [10] deals with Mycobacterium tuberculosis. Description: Antimycobacterial activity against Mycobacterium tuberculosis TN3979 assessed as intracellular ATP level after 5 days by luminescence assay. The experiment is classed as functional. The following applies: TN3979, 120 h.
The test system of experiment [11] is Mycobacterium tuberculosis. Briefly: Antimycobacterial activity against clinical isolate of Mycobacterium tuberculosis TN675 assessed as intracellular ATP level after 5 days by luminescence assay. The experiment is classed as functional. The following applies: TN675, 120 h.
The subject of experiment [12] is Mycobacterium tuberculosis. Briefly: Antimycobacterial activity against Mycobacterium tuberculosis TN2351 assessed as intracellular ATP level after 5 days by luminescence assay. The experiment is classed as functional. The note with it: TN2351, 120 h.
The test system of experiment [13] is Mycobacterium tuberculosis. Description: Antimycobacterial activity against Mycobacterium tuberculosis TN913 assessed as intracellular ATP level after 5 days by luminescence assay. The experiment is classed as functional. The following applies: TN913, 120 h.
The subject of experiment [14] is Mycobacterium tuberculosis. Briefly: Antimycobacterial activity against Mycobacterium tuberculosis BE11677 assessed as intracellular ATP level after 5 days by luminescence assay. The experiment is classed as functional. The note with it: BE11677, 120 h.
The test system of experiment [15] is Mycobacterium tuberculosis. Description: Antimycobacterial activity against Mycobacterium tuberculosis TN4259 assessed as intracellular ATP level after 5 days by luminescence assay. The class given is functional. The note with it: TN4259, 120 h.
Experiment [16] has as its system Mycobacterium tuberculosis. Description: Antimycobacterial activity against clinical isolate Mycobacterium tuberculosis TN994 assessed as intracellular ATP level after 5 days by luminescence assay. The following applies: TN994, 120 h. The experiment is classed as functional.
Experiment [17] has as its system Mycobacterium tuberculosis. Description: Antimycobacterial activity against Mycobacterium tuberculosis TN1082 assessed as intracellular ATP level after 5 days by luminescence assay. The experiment is classed as functional. The note with it: TN1082, 120 h.
Experiment [18] concerns Mycobacterium tuberculosis. Briefly: Antimycobacterial activity against Mycobacterium tuberculosis AH9584 assessed as intracellular ATP level after 5 days by luminescence assay. The experiment is classed as functional. The note with it: AH9584, 120 h.
[19] abbreviates: Mycobacterium tuberculosis, H37Rv ATCC 27294, 120 h.

Values after ≈ are worked out from the molar mass of the structure shown. Some results are limits rather than exact numbers.

Take `ClCCCSc1nnc(COc2ccc(Cl)cc2Cl)o1`: the CC50 in the experiment with HepG2 and in the experiment with BHK-21 was more than 50 µM in each case. For the same molecule, the MBC90 in experiment [1] amounted to 2.5 µM (≈ 0.884 µg/mL). Besides, in experiment [1] (setting [19]), the MIC50 stood at 0.65 µM (≈ 0.23 µg/mL).

Consider `CCCSc1nnc(COc2ccc(Cl)cc2Cl)o1`, for which the CC50 is 19.3 µM in the experiment on HepG2 and 13.8 µM in the experiment on BHK-21. For the same molecule, the MBC90 in experiment [1] stood at 2.5 µM (≈ 0.798 µg/mL). Besides, the MIC50 in experiment [1] (setting [19]) stood at 0.63 µM (≈ 0.201 µg/mL).

For `O=C(CCl)Sc1nnc(COc2ccc(Cl)cc2Cl)o1`, the MIC50 in experiment [1] (setting [19]) is more than 20 µM.

Regarding `ClCCCSc1nnc(Cc2ccc(Cl)cc2Cl)o1`, the CC50 in the experiment with HepG2 and with BHK-21 was more than 50 µM throughout. The MBC90 in experiment [1] worked out at 5 µM (≈ 1.69 µg/mL). Moreover, the MIC50 in experiment [1] (setting [19]) was 1.42 µM (≈ 0.479 µg/mL).

For `CCCSc1nnc(Cc2ccc(Cl)cc2Cl)o1`, the CC50 in the experiment on HepG2 and in the experiment with BHK-21 was more than 50 µM throughout. Further, the MBC90 in experiment [1] was 5 µM (≈ 1.52 µg/mL). Besides, the MIC50 in experiment [1] (setting [19]) amounted to 1.19 µM (≈ 0.361 µg/mL).

Consider `O=C(CCl)Sc1nnc(Cc2ccc(Cl)cc2Cl)o1`, for which the MIC50 in experiment [1] (setting [19]) was 9.67 µM (≈ 3.26 µg/mL).

As to `O=[N+]([O-])c1cccc(OCc2nnc(SCCCCl)o2)c1`, the CC50 in the experiment on HepG2 and in the experiment on BHK-21 was more than 50 µM each time. In experiment [1] (setting [19]), the MIC50 amounted to 11.7 µM (≈ 3.86 µg/mL).

Turning to `CCCSc1nnc(COc2cccc([N+](=O)[O-])c2)o1`, the CC50 with HepG2 and in the experiment with BHK-21 was more than 50 µM throughout. In addition, in experiment [1] (setting [19]), the MIC50 is 8.52 µM (≈ 2.52 µg/mL).

Regarding `O=C(CCl)Sc1nnc(COc2cccc([N+](=O)[O-])c2)o1`, the MIC50 in [1] (setting [19]) is more than 20 µM.

For `O=[N+]([O-])c1cccc(Cc2nnc(SCCCCl)o2)c1`, the cytotoxic concentration (CC50) with HepG2 and in the experiment on BHK-21 was more than 50 µM each time. The MIC50 in [1] (setting [19]) amounted to 7.48 µM (≈ 2.35 µg/mL).

Turning to `CCCSc1nnc(Cc2cccc([N+](=O)[O-])c2)o1`, the CC50 in the experiment with HepG2 and with BHK-21 was more than 50 µM each time. The MIC50 in [1] (setting [19]) turned out to be 6.81 µM (≈ 1.9 µg/mL).

`O=C(CCl)Sc1nnc(Cc2cccc([N+](=O)[O-])c2)o1`: the MIC50 in experiment [1] (setting [19]) is more than 20 µM.

Consider `NNC(=O)c1ccncc1` [ISONIAZID], for which the MIC in [2] came out at 0.03 µg/mL (≈ 0.219 µM); in [3] it was 0.06 µg/mL (≈ 0.438 µM); in [4], 0.03 µg/mL (≈ 0.219 µM); in [5], 0.06 µg/mL (≈ 0.438 µM); in [6], 0.08 µg/mL (≈ 0.583 µM); in experiment [7] it was 0.03 µg/mL (≈ 0.219 µM). Besides, the MIC in [8] was 0.03 µg/mL (≈ 0.219 µM); in experiment [9], 0.03 µg/mL (≈ 0.219 µM); in experiment [10], 0.06 µg/mL (≈ 0.438 µM); in [11], 0.03 µg/mL (≈ 0.219 µM); in [1] (setting [19]), 0.03 µg/mL (≈ 0.219 µM); in [12], 0.06 µg/mL (≈ 0.438 µM). Besides, the MIC in experiment [13] was 0.03 µg/mL (≈ 0.219 µM); in [14], 0.2 µg/mL (≈ 1.46 µM); in [15], 0.03 µg/mL (≈ 0.219 µM); in [16], 0.03 µg/mL (≈ 0.219 µM); in [17] it was 0.03 µg/mL (≈ 0.219 µM); in experiment [18], 0.19 µg/mL (≈ 1.39 µM). In addition, the MIC50 in [1] (setting [19]) worked out at 0.03 µM (≈ 0.00411 µg/mL).

The term CC50 denotes the concentration giving 50% cytotoxicity. A high value points to lower toxicity to the cells. The MIC50 is the lowest concentration that inhibits either 50% of growth or 50% of the strains tested, depending on the study. In general, MIC refers to the least concentration at which growth counts as inhibited.

The values above are taken from ChEMBL document CHEMBL1926580, “Identification and development of 2,5-disubstituted oxadiazole as potential candidate for treatment of XDR and MDR tuberculosis” (2012).
